Assay results: PubChem BioAssay
A number with no mark means an inactive call. Records with an inconclusive call do not appear. Activity calls are given as the source filed them.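 The calls were made as follows, unless noted: active = inhibition over a set limit, the all-compound mean plus 3 SD, in both replicate runs; inconclusive = over that limit in just one replicate run; inactive = at or under that limit in both runs.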

Tests used:
[1] = S. cerevisiae growth inhibition in permissive medium (OD615), pilot counter-assay for S. cerevisiae lifespan shortening project, permissive growth control (AID 705;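 active = growth inhibition above 25% in both replicates, a cutoff set 3 SD above the mean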); conditions: OD615, 24 h, at 10 µM, stronger effect = higher value
Summary of the method: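 assay system = Saccharomyces cerevisiae strain carrying genetically modified DeaD replicative-lifespan system | medium = SC raffinose/galactose permissive medium | dosing = 10 µM single dose, 0.25% DMSO | schedule = 24 h compound exposure at 30 °C after 4 h pre-growth | measured by = OD at 615 nm | read-out basis = growth inhibition from lowered OD615 after 24 h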

[2] = S. cerevisiae growth inhibition in restrictive medium, OD615, pilot screen, restrictive growth control, yeast lifespan reduction project (AID 706;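 active = growth inhibition above a set limit, 3 SD over mean compound inhibition, in both replicates, cut at about 43% in these data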;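 also: modified DeaD lifespan yeast strain shifted to restrictive glucose medium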); conditions: OD615, 48 h, at 10 µM, stronger effect = higher value
Summary of the method: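 Buffer or medium: CSMM-D glucose medium. Material: genetically modified Saccharomyces cerevisiae, DeaD replicative lifespan assay strain. Times: 48 h compound exposure at 30 °C. Measured by: optical density at 615 nm.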

[3] = doxorubicin toxicity protection in MRP-1 cells – H69AR cells, CellTiter-Glo, duplicate, MRP-1 activator project, pilot screen (AID 807;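 active = viability increase at or above a cutoff of the median across tested compounds plus 3 SD, cut at about 8.5% in these data, passing the limit was not always enough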;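 also: compound pretreatment 18-22 h then 72 h combined with doxorubicin; 0% = doxorubicin alone and 100% = vehicle without doxorubicin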); conditions: H69AR viability with doxorubicin, CellTiter-Glo luminescence; at 10 µM; stronger effect = higher value
[4] = viability of HCT116 without oncogenic beta-catenin – human colon tumor cells, pilot screen (AID 823;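 active = cell viability at or below a set limit in both duplicate runs, the limit being the all-compound median minus 4 SD, cut at about 23% in these data, passing the limit was not always enough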;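 also: 0% = wells killed by 20 µM Hyamine and 100% = untreated DMSO cell wells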); conditions: HCT116 beta-catenin knockout viability, CellTiter-Glo, 60 h; at 10 µM; stronger effect = lower value
[5] = viability of PTEN-null HCT116 cells – cell-based, HCT116 clonal line, CellTiter-Glo, pilot screen (AID 824;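 active = viability at or below 27.92% in each of two runs, the all-compound median minus 4 SD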;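 also: 0% = 20 µM Hyamine control and 100% = vehicle cell control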); conditions: HCT116 PTEN-deleted viability, 60 h, at 10 µM, stronger effect = lower value
[6] = RAM pathway blockade in budding yeast – dse1pr::URA3 reporter, 5-FOA selection, pilot screen (AID 869);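 also: 0% = DMSO wells with no growth and 100% = 10 µM 1-NA-PP1 with full growth; RAM network block rescues cells from 5-FOA so hits raise OD615 growth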; conditions: S. cerevisiae dse1pr::URA3 5-FOA growth, OD615, 2 d; at 10 µM; stronger effect = higher value; strain carries analog-sensitive mutant Cbk1 kinase
[7] = RAM signaling pathway blockade in yeast – S. cerevisiae, Pdr1DBD-CYC8 efflux-inhibited sensitized strain, primary screen (AID 1298;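 active = RAM network inhibition above 8.4% in each of two replicates, 3 SD over the compound average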;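 also: 0% = DMSO untreated cells without growth and 100% = 10 µM 1-NA-PP1 full growth; higher means more yeast growth rescued from 5-FOA killing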); conditions: S. cerevisiae cbk1-as DSE1-URA3 strain, 5-FOA growth OD615, 2 d; at 50 µM; stronger effect = higher value

Compound | growth inhibition [1] | growth inhibition [2] | viability increase [3] | viability [4] | viability [5] | inhibition [6] | RAM network inhibition [7]
CC(=O)C1C(c2ccccc2Cl)NC(=O)NC1(O)C(F)(F)F (stereo not drawn) | -3.3% | -12.1% | -0.31% | 112% | 102% | 1.93% | -0.82%
CCCCNC(=O)CS(=O)Cc1nc(-c2cccs2)oc1C (stereo not drawn) | -3.47% | 21.5% | -0.37% | 97.6% | 95.7% | 1.57% | 0.54%
CCOC(=O)C(C)Sc1nc2c(c(=O)[nH]c(=O)n2C)n1Cc1ccc(Cl)cc1 (stereo not drawn) | -3.52% | 1.73% | -4.04% | 92.6% | 91.6% | -0.265% | 2.79%
CC(CCc1ccccc1)NC(=O)CSc1nnnn1C (stereo not drawn) | -6.04% | -18.6% | -1.52% | 101% | 101% | 1.61% | 4.5%
COc1ccc(S(=O)(=O)Cc2ccc(C(=O)N3CCN(c4cccc(C)c4C)CC3)o2)cc1 | -1.63% | -1.19% | -5.44% | 13% (active) | 17.6% (active) | 1.52% | 3.74%
CCN(c1ccccc1)c1cc(C)nc2nc(C)nn12 | -17% | -3.25% | -3.84% | 106% | 96.7% | 1.6% | 4.74%
COc1ccc(NC(=O)C2CCCNC2)cc1OCC(C)C (stereo not drawn) | -15.2% | -19.2% | -1.5% | 98.4% | 97% | 1.75% | 2.92%
C=CCn1c(C(C)NC(=O)C(C)(C)C)nc2ccccc21 (stereo not drawn) | -9.47% | -11.3% | 1.33% | 94.8% | 95.5% | 1.41% | 0.71%
CCN(CC)S(=O)(=O)c1ccc2c3c(cccc13)C(=O)N2 | -12.1% | -11.4% | -4.61% | 97.1% | 96.8% | 2.06% | 4.63%
COCCSc1nc2c(c(=O)[nH]c(=O)n2C)n1Cc1cccc(C)c1 | 0.55% | 0.3% | -1.81% | 90.2% | 79.6% | 1.57% | 4.44%
CCCn1c(CN(Cc2ccccc2)Cc2ccccc2)nc2c1c(=O)n(C)c(=O)n2C | -1.94% | -8.84% | 0.21% | 69.2% | 59.7% | 1.22% | 8.87%
COCCNC(=O)c1ccccc1NC(=O)C1COc2ccccc2O1 (stereo not drawn) | -3.84% | -0.665% | -0.74% | 95.8% | 102% | 2.8% | 4.39%
O=C(c1ccccc1)c1ccc(OC(=O)N2CCOCC2)cc1 | -7.92% | 4.65% | 1.36% | 109% | 90.7% | 1.49% | 8.53%
COc1cc(C)c(C)cc1S(=O)(=O)N1CCN(Cc2ccccc2)CC1 | 9.11% | -12.5% | -3.89% | 96.3% | 93.5% | 0.025% | 5%
O=C(c1ccc(CS(=O)(=O)c2ccc(Br)cc2)o1)N1CCOCC1 | -10.2% | -12.6% | -0.67% | 104% | 97.3% | 2.23% | 0.1%
COc1ccc(C2CC(=O)c3cnc(NC(=O)c4ccccc4)nc3C2)cc1OC (stereo not drawn) | -3.28% | -0.645% | -3.55% | 105% | 96.6% | 0.895% | 5.34%
Cc1cc(C(=O)N2CCN(c3ccccn3)CC2)no1 | -1.03% | 0.795% | 0.33% | 109% | 102% | 1.05% | 2.86%
O=C1c2ccccc2C(Nc2ccc3c(c2)OCO3)N1Cc1ccco1 (stereo not drawn) | 5.28% | -10.7% | -4.48% | 78% | 73.3% | 1.98% | 2.26%
COc1cc(CCC(=O)N2CCN(c3ccc(N4CCOCC4)nn3)CC2)cc(OC)c1OC | 7.64% | 14.6% | -1.86% | 106% | 112% | 0.43% | 4.7%
CC(=O)c1ccc(OCC(O)CN2CCN(Cc3ccccc3)CC2)cc1 (stereo not drawn) | -6.49% | 4.36% | -1.36% | 101% | 92.1% | -0.305% | 0.94%
CCN1C(=O)CSc2ccc(C(=O)OC)cc21 | -6.5% | -12.7% | -1.33% | 95.6% | 90.3% | 1.39% | -0.69%
Cc1cc2cc(CNC(=O)c3ccc(Br)o3)ccc2n1C | -9.25% | -10.3% | -2.79% | 94.2% | 92.1% | 1.93% | 9.25%
CCc1cccc(Nc2cc(C)nc3nc(C)nn23)c1 | -14.3% | -3.76% | -3.25% | 96.7% | 88.3% | 2.72% | 2.83%
O=C(Cn1ncc2c(=O)oc3ccccc3c21)NCCN1CCN(c2ccccc2F)CC1 | 1.82% | -16.2% | -0.78% | 92.8% | 91.5% | 0.705% | 1.34%
CC(=O)Nc1ccc(S(=O)(=O)Nc2cccc(C(=O)NC(C)(C)C)c2)cc1 | -5.5% | -5.24% | -1.14% | 92.1% | 88.2% | 1.53% | 6.92%

Compound | growth inhibition [1] | growth inhibition [2] | viability increase [3] | viability [4] | viability [5] | inhibition [6] | RAM network inhibition [7]
O=C1c2ccccc2C(=O)N1CCCc1nc2ccccc2c(=O)n1-c1cccnc1 | -1.63% | 7.23% | -3.29% | 93.1% | 90.8% | 2.07% | 2.78%
COc1ccc(Nc2nc(N)nc(CN3CCc4ccccc4C3)n2)cc1 | -5.29% | -14.9% | -5.38% | 44.7% | 48.4% | 0.725% | 4.84%
Cn1c(=O)oc2cc(S(=O)(=O)Nc3cccc(F)c3)ccc21 | -14.2% | -2.1% | -0.69% | 94.3% | 89.5% | 2.04% | 5.85%
CCOC(=O)C1CCN(S(=O)(=O)c2ccc3[nH]c(=O)oc3c2)CC1 | -10% | -5.23% | -1.5% | 97.8% | 91.1% | 0.515% | 2.82%
COc1ccc(-c2nn(CC(=O)N(C)C)c(=O)c3ccccc23)cc1 | -7.62% | -6.71% | -1.08% | 99.8% | 86.4% | 1.01% | 0.6%
COC(=O)c1cnn2c(C)c(Cc3cccc(F)c3)c(C)nc12 | -5.12% | -16% | -5.7% | 92.3% | 80.9% | 1.53% | 2.9%
Cc1ccc(O)c(-c2cc(C(F)(F)C(F)F)[nH]n2)c1 | -5.95% | -19.7% | -4.24% | 97.1% | 87.3% | 0.725% | 3.84%
CN(C)c1oc(-c2ccccc2Cl)nc1S(=O)(=O)c1ccccc1 | -17.1% | 0.09% | -0.11% | 95.5% | 93.2% | 1.2% | 17% (active)
COc1ccc(C2C=C(c3ccc(C)c(C)c3)Nc3ncnn32)c(OC)c1OC (stereo not drawn) | -5.12% | 11.7% | -4.29% | 40.4% | 34.3% | 0.775% | -1.46%
C=C(C)CSC1=C(C#N)C(c2ccccc2)CC(=O)N1 (stereo not drawn) | -13.1% | -8.52% | -2.09% | 86.6% | 84.1% | 0.55% | 4.86%
CCOc1ccccc1C1C(C(N)=O)=C(C)Nc2nc(CCCO)nn21 (stereo not drawn) | -13.8% | 2.83% | -1.39% | 100% | 102% | 2.46% | -1.1%
CC(=O)N(Cc1ccco1)C1(C(=O)NC2CCCCC2)CCCCC1 | -10.7% | -22.6% | -2.47% | 94.9% | 94.5% | 3.02% | 1.51%
CCN1CCN(CC(=O)Nc2ccc3c(c2)OCCO3)C(=O)C1=O | 2.63% | 10.1% | 1.13% | 105% | 103% | 0.675% | 2.49%
Cc1nc2cc(-c3cccc(F)c3)nn2c(C)c1CCC(=O)NC(C)CCc1ccco1 (stereo not drawn) | -10.1% | -2.46% | -1.36% | 69.7% | 72.6% | 0.955% | 3.16%
c1ccc(N2CCN(C3CCSC3)CC2)cc1 (stereo not drawn) | -20.2% | -15.7% | 1.11% | 96% | 94.3% | 1.05% | -1.2%
CCCCOc1ccccc1C1C(C(=O)OC)=C(C)N(C)C(C)=C1C(=O)OC | -4.46% | -5.04% | -3.49% | 83.1% | 79.8% | 0.225% | 8.12%
COc1ccccc1C1CC(=O)NC(SCC(=O)Nc2ccccc2)=C1C#N (stereo not drawn) | 4.78% | -11.8% | 1.09% | 93.2% | 88.2% | 3.57% | 1.38%
O=C(Nc1ccc(F)cc1F)N1CCN(c2ncccn2)CC1 | -14.8% | -26.3% | -0.19% | 106% | 100% | 1.76% | 3.24%
O=C1CC(c2ccccc2)C(C(=O)O)N1 (stereo not drawn) | -0.84% | -18.1% | 1.77% | 99.2% | 102% | 2.74% | 0.37%
Cc1cc(NC(=O)c2cn(C3CCCCC3)c(=O)c3c2c2ccccc2n3C)no1 | -5.84% | 11.9% | -3.21% | 71.7% | 71.7% | 1.8% | 7.54%
CN1CCN(Cc2ccc(OCc3ccccc3)cc2)CC1 | -3.27% | -1.79% | -2.45% | 88.1% | 91.4% | -0.965% | -0.47%
CC1(C)CC2(CC(C)(C)N1)OC(=O)N1CCc3ccccc3C12C (stereo not drawn) | -4.17% | -7.5% | -1.65% | 106% | 97.9% | 2.3% | 6.97%
COC(=O)CN1C(=O)CC(C)(C)Sc2ccccc21 | -16.9% | -27.1% | 1.77% | 103% | 101% | 2.17% | 2.53%
CC(=O)c1ccc(N2CCN(C(=O)c3cc4c(=O)n(C)c5ccccc5c4n3C)CC2)cc1 | -6.79% | -16.3% | -3.01% | 96.5% | 88.5% | 1.98% | 2.91%
